{"source": "ChEMBL document CHEMBL5352420", "about": "“Enantioselective synthesis of 4-amino-3,4-dihydrocoumarins and their non-cyclic hydroxyester precursors: Biological evaluation for the treatment of glioblastoma multiforme” (Eur J Med Chem, 2022)", "key": {"[1]": {"test": "Cytotoxicity against mouse N13 cells assessed as cell viability at 0.31 uM incubated for 24 hrs by MTT assay relative to control", "assay_type": "functional", "details": "read-out: Activity", "summary_of_the_method": "(§1)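 MTT assay (mitochondrial activity). Cells grown at 37 °C, humidified 5% CO2: N13 in RPMI, F98 in DMEM.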"}, "[2]": {"test": "Cytotoxicity against mouse N13 cells assessed as cell growth inhibition incubated for 24 hrs by MTT assay", "assay_type": "functional, cell-based", "details": "N13, 24 h", "summary_of_the_method": "as §1"}, "F98 [3]": {"tested_on": "F98", "test": "Cytotoxicity against rat F98 cells assessed as cell viability at 0.31 uM incubated for 24 hrs by MTT assay relative to control", "assay_type": "functional", "details": "read-out: Activity", "summary_of_the_method": "as §1"}, "F98 [4]": {"tested_on": "F98", "test": "Cytotoxicity against rat F98 cells assessed as cell growth inhibition incubated for 24 hrs by MTT assay", "assay_type": "functional, cell-based", "details": "F98, 24 h", "summary_of_the_method": "as §1"}, "[5]": {"test": "Cytotoxicity against mouse N13 cells assessed as cell viability at 0.34 uM incubated for 24 hrs by MTT assay relative to control", "assay_type": "functional", "details": "read-out: Activity", "summary_of_the_method": "as §1"}, "F98 [6]": {"tested_on": "F98", "test": "Cytotoxicity against rat F98 cells assessed as cell viability at 0.34 uM incubated for 24 hrs by MTT assay relative to control", "assay_type": "functional", "details": "read-out: Activity", "summary_of_the_method": "as §1"}, "[7]": {"test": "Cytotoxicity against mouse N13 cells assessed as cell viability at 0.36 uM incubated for 24 hrs by MTT assay relative to control", "assay_type": "functional", "details": "read-out: Activity", "summary_of_the_method": "as §1"}, "F98 [8]": {"tested_on": "F98", "test": "Cytotoxicity against rat F98 cells assessed as cell viability at 0.36 uM incubated for 24 hrs by MTT assay relative to control", "assay_type": "functional", "details": "read-out: Activity", "summary_of_the_method": "as §1"}, "[9]": {"test": "Cytotoxicity against mouse N13 cells assessed as cell viability at 0.5 uM incubated for 24 hrs by MTT assay relative to control", "assay_type": "functional", "details": "read-out: Activity", "summary_of_the_method": "as §1"}, "F98 [10]": {"tested_on": "F98", "test": "Cytotoxicity against rat F98 cells assessed as cell viability at 0.5 uM incubated for 24 hrs by MTT assay relative to control", "assay_type": "functional", "details": "read-out: Activity", "summary_of_the_method": "as §1"}, "[11]": {"test": "Cytotoxicity against mouse N13 cells assessed as cell viability at 0.28 uM incubated for 24 hrs by MTT assay relative to control", "assay_type": "functional", "details": "read-out: Activity", "summary_of_the_method": "as §1"}, "F98 [12]": {"tested_on": "F98", "test": "Cytotoxicity against rat F98 cells assessed as cell viability at 0.28 uM incubated for 24 hrs by MTT assay relative to control", "assay_type": "functional", "details": "read-out: Activity", "summary_of_the_method": "as §1"}, "[13]": {"test": "Cytotoxicity against mouse N13 cells assessed as cell viability at 0.4 uM incubated for 24 hrs by MTT assay relative to control", "assay_type": "functional", "details": "read-out: Activity", "summary_of_the_method": "as §1"}, "F98 [14]": {"tested_on": "F98", "test": "Cytotoxicity against rat F98 cells assessed as cell viability at 0.4 uM incubated for 24 hrs by MTT assay relative to control", "assay_type": "functional", "details": "read-out: Activity", "summary_of_the_method": "as §1"}, "F98 [15]": {"tested_on": "F98", "test": "Cytotoxicity in rat F98 cells co-cultured with CM-Dil-labeled mouse N13 cells assessed as decrease in number of rat F98 cells measured after 24 hrs by bright-field microscopy", "assay_type": "functional, cell-based", "details": "dose <= 100.0 µg/ml", "summary_of_the_method": "(§2)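 Co-culture. N13 cells pre-labelled with the red membrane dye CM-DiI, then seeded together with F98 cells. Cells exposed to 0, 10 or 100 µg/mL for 24 h. Brightfield and fluorescence images taken on a high-content imager. Cell types separated by automatic segmentation on morphology (N13 rounded, F98 elongated) plus label. Cell counts and percentages of each type reported.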"}, "N13 [16]": {"tested_on": "N13", "test": "Cytotoxicity in CM-Dil-labeled mouse N13 cells co-cultured with rat F98 cells assessed as increase in number of mouse N13 cells upto 100 ug/ml measured after 24 hrs by bright-field microscopy", "assay_type": "functional, cell-based", "details": "dose <= 100.0 µg/ml", "summary_of_the_method": "as §2"}, "N13 [17]": {"tested_on": "N13", "test": "Induction of apoptosis in mouse N13 cells assessed as accumulation at sub G0/G1 phase at 100 ug/ml incubated for 24 hrs by flow cytometry", "assay_type": "functional, cell-based", "details": "dose 100.0 µg/ml", "summary_of_the_method": "(§3)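 N13 or F98 cells exposed to 100 µg/mL for 24 h, untreated cells as controls. DNA content measured by flow cytometry. The fraction in the sub-G0/1 region taken as apoptotic cells.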"}, "F98 [18]": {"tested_on": "F98", "test": "Induction of apoptosis in rat F98 cells assessed as accumulation at sub G0/G1 phase at 100 ug/ml incubated for 24 hrs by flow cytometry relative to control", "assay_type": "functional", "details": "dose 100 µg/ml", "summary_of_the_method": "as §3"}, "[19]": {"test": "Toxicity in rat assessed as brain injury administered locally in caudate nucleus of brain measured after 30 days by MRI analysis", "assay_type": "tissue-based", "details": "in vivo, other, 720 h, route it, time 30 day", "summary_of_the_method": "(§4)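 Non-tumor-bearing rats given a local injection into the caudate nucleus; PBS injected at the same site as control. Brain injury checked by in vivo MRI up to 30 days. Animals watched for external signs of pain or suffering. Survival monitored for 30 days.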"}, "[20]": {"test": "Toxicity in rat assessed as signs of pain administered locally in caudate nucleus of brain measured after 30 days", "assay_type": "tissue-based", "details": "in vivo, other, 720 h, route it, time 30 day", "summary_of_the_method": "as §4"}, "[21]": {"test": "Toxicity in rat assessed as signs of suffering administered locally in caudate nucleus of brain measured after 30 days", "assay_type": "tissue-based", "details": "in vivo, other, 720 h, route it, time 30 day", "summary_of_the_method": "as §4"}, "[22]": {"test": "Toxicity in rat assessed as survival rate administered locally in caudate nucleus of brain measured after 30 days relative to control", "assay_type": "tissue-based", "details": "in vivo, route it, time 30 day", "summary_of_the_method": "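Non-tumor-bearing rats received compound by local injection into the caudate nucleus, with PBS injected into the same region as control. Brains were imaged by in vivo MRI (9.4 T) before and 30 days after injection. Animals were watched for signs of pain, and survival over 30 days was plotted as Kaplan-Meier.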"}, "F98 [23]": {"tested_on": "F98", "test": "Antitumor activity against rat F98 cells xenografted in Fisher rat assessed as necrotic/apoptotic tumor cells at 5 mg/kg, IT measured after 2 days by MRI analysis", "assay_type": "functional, organism-based", "details": "time 2.0 day"}, "F98 [24]": {"tested_on": "F98", "test": "Antitumor activity against rat F98 cells xenografted in Fisher rat assessed as average tumor volume at 5 mg/kg, IT measured after 2 days by MRI analysis (reference value: 845 mm^3)", "assay_type": "functional", "details": "time 2 day"}, "[25]": {"test": "Toxicity in Fisher rat xenografted with rat F98 cells assessed as animal survival at 5 mg/kg, IT measured for 5 days", "assay_type": "organism-based", "details": "in vivo, other, 120 h, time 5 day", "summary_of_the_method": "(§5)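 F98 glioma cells implanted in rats per an earlier protocol. Tumor volume followed by T₂-weighted MRI (9.4 T, turbo-RARE, TE 33 ms, TR 2500 ms) on days 3, 5, 8, 10, 12 and 15. On day 10 (mean tumor about 325 mm³), compound in PBS was given intratumorally at 5 mg/kg; PBS alone was the control. Survival was plotted as Kaplan-Meier.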"}, "F98 [26]": {"tested_on": "F98", "test": "Antitumor activity against rat F98 cells xenografted in Fisher rat assessed as average tumor volume at 5 mg/kg, IT measured after 5 days by MRI analysis", "assay_type": "functional", "details": "time 5 day"}, "[27]": {"test": "Toxicity in Fisher rat xenografted with rat F98 cells assessed as animal survival at 5 mg/kg, IT measured for 16 days", "assay_type": "organism-based", "details": "in vivo, other, 384 h, time 16 day", "summary_of_the_method": "as §5"}}, "note": "Activity calls are given as the source filed them. The rule behind the calls is not given here.", "data": [{"smiles": "CCOC(=O)C[C@H](N)c1cc(Br)ccc1O", "values": [{"measurement": "viability at 0.31 µM", "setting": "[1]", "result": 40, "unit": "%"}, {"measurement": "IC50", "setting": "[2]", "result": 500, "unit": "µM"}, {"measurement": "viability at 0.31 µM", "setting": "F98 [3]", "result": 60, "unit": "%"}, {"measurement": "IC50", "setting": "F98 [4]", "result": 210, "unit": "µM"}]}, {"smiles": "CCOC(=O)C[C@H](N)c1cc([N+](=O)[O-])ccc1O", "values": [{"measurement": "viability at 0.34 µM", "setting": "[5]", "result": 30, "unit": "%"}, {"measurement": "IC50", "setting": "[2]", "result": 660, "unit": "µM"}, {"measurement": "viability at 0.34 µM", "setting": "F98 [6]", "result": 20, "unit": "%"}, {"measurement": "IC50", "setting": "F98 [4]", "result": 1140, "unit": "µM"}]}, {"smiles": "CCOC(=O)C[C@H](N)c1ccc(OC)cc1O", "values": [{"measurement": "viability at 0.36 µM", "setting": "[7]", "result": 55, "unit": "%"}, {"measurement": "IC50", "setting": "[2]", "result": 340, "unit": "µM"}, {"measurement": "viability at 0.36 µM", "setting": "F98 [8]", "result": 45, "unit": "%"}, {"measurement": "IC50", "setting": "F98 [4]", "result": 470, "unit": "µM"}]}, {"smiles": "N[C@H]1CC(=O)Oc2ccccc21", "values": [{"measurement": "viability at 0.5 µM", "setting": "[9]", "result": 15, "unit": "%"}, {"measurement": "IC50", "setting": "[2]", "result": 1570, "unit": "µM"}, {"measurement": "viability at 0.5 µM", "setting": "F98 [10]", "result": 55, "unit": "%"}, {"measurement": "IC50", "setting": "F98 [4]", "result": 480, "unit": "µM"}]}, {"smiles": "CCOC(=O)C[C@H](N)c1cc(Br)cc(OC)c1O", "values": [{"measurement": "viability at 0.28 µM", "setting": "[11]", "result": 60, "unit": "%"}, {"measurement": "IC50", "setting": "[2]", "result": 220, "unit": "µM"}, {"measurement": "viability at 0.28 µM", "setting": "F98 [12]", "result": 60, "unit": "%"}, {"measurement": "IC50", "setting": "F98 [4]", "result": 170, "unit": "µM"}]}, {"smiles": "CCOC(=O)C[C@H](N)c1ccccc1O.Cl", "values": [{"measurement": "viability at 0.4 µM", "setting": "[13]", "result": 0, "unit": "%"}, {"measurement": "viability at 0.4 µM", "setting": "F98 [14]", "result": 60, "unit": "%"}, {"measurement": "IC50", "setting": "F98 [4]", "result": 140, "unit": "µM"}, {"measurement": "Activity", "setting": "F98 [15]", "result": "Dose-Dependent Effect"}, {"measurement": "Activity", "setting": "N13 [16]", "result": "Active"}, {"measurement": "Activity", "setting": "N13 [17]", "result": "inactive"}, {"measurement": "Activity", "setting": "F98 [18]", "result": 42, "unit": "%"}, {"measurement": "Activity", "setting": "[19]", "result": "Non-Toxic"}, {"measurement": "Activity", "setting": "[20]", "result": "Non-Toxic"}, {"measurement": "Activity", "setting": "[21]", "result": "Non-Toxic"}, {"measurement": "survival at 720 h", "setting": "[22]", "result": 100, "unit": "%"}, {"measurement": "Activity", "setting": "F98 [23]", "result": "Active"}, {"measurement": "Activity", "setting": "F98 [24]", "result": 370, "unit": "mm3"}, {"measurement": "Activity", "setting": "[25]", "result": "Non-Toxic"}, {"measurement": "Activity", "setting": "F98 [26]", "result": 815, "unit": "mm3"}, {"measurement": "Activity", "setting": "[27]", "result": "Non-Toxic"}]}, {"smiles": "CCOC(=O)C[C@@H](N)c1ccccc1O", "values": [{"measurement": "viability at 0.4 µM", "setting": "[13]", "result": 40, "unit": "%"}, {"measurement": "IC50", "setting": "[2]", "result": 450, "unit": "µM"}, {"measurement": "viability at 0.4 µM", "setting": "F98 [14]", "result": 35, "unit": "%"}, {"measurement": "IC50", "setting": "F98 [4]", "result": 780, "unit": "µM"}]}, {"smiles": "CCOC(=O)C[C@H](N)c1cc(OC)ccc1O", "values": [{"measurement": "viability at 0.36 µM", "setting": "[7]", "result": 70, "unit": "%"}, {"measurement": "IC50", "setting": "[2]", "result": 40, "unit": "µM"}, {"measurement": "viability at 0.36 µM", "setting": "F98 [8]", "result": 5, "unit": "%"}]}]}
